Among the data in ChEMBL document CHEMBL1126650, “Synthesis and structure-activity relationships of novel benzimidazole and imidazo[4,5-b]pyridine acid derivatives as thromboxane A2 receptor antagonists” (J Med Chem, 1993) are inhibition and Ki values, retold here.

The target of assay [1] is T1, Thromboxane A2 receptor (Homo sapiens) (UniProt P21731).
T1 sequence (whole entry): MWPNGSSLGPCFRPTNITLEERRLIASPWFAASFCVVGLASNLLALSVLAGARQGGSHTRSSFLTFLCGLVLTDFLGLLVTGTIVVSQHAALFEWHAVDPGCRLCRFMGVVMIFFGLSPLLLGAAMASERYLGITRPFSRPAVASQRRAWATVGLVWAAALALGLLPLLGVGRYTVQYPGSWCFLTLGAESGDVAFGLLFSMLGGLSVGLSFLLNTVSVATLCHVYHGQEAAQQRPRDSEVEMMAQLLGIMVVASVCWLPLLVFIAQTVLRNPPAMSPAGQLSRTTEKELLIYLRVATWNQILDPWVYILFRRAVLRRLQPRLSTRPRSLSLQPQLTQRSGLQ
In words: In vitro for percent inhibition against TXA2 / PGH-2 receptor using [125I]PTA-OH in human platelets at 10 e-5 M. In outline:
(§1)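 Washed human platelets from volunteer blood drawn into EDTA 5 mM and indomethacin 20 µM (final); PRP at 200 g, pellet at 2000 g. 5 × 10^7 platelets incubated 30 min at 37 °C with 0.1 nM [125I]PTA-OH in Tris/NaCl/dextrose/indomethacin buffer, pH 7.4. Screening at 10^-7 and 10^-5 M. Filtration, gamma counting. Nonspecific binding set by a tetrahydrocarbazole-acetic acid antagonist. Triplicate.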

The target in assay [2] is T1, Thromboxane A2 receptor (Homo sapiens). In words: Tested in vitro for percent inhibition against TXA2 / PGH-2 receptor using [125I]PTA-OH in human platelets at 10 e-7 M. In outline:
as §1

In another assay the target is T2, Thromboxane A2 receptor (Homo sapiens, UniProt P21731).
T2 sequence (P21731 whole entry): T1 sequence (whole entry)
The assay can be described thus: Tested in vitro for inhibition constant against TXA2 / PGH-2 receptor using [125I]PTA-OH binding affinity to human platelets.

The term inhibition denotes the percentage by which the read-out fell short of the control. Read a low inhibition as a weak effect. In the case of `CC(C)(CC(=O)O)Cc1nc2ccccc2n1Cc1ccc(O)cc1`, the inhibition amounted to 96% in assay [1] and 50% in assay [2].
The matching figures for `CC(C)(CC(=O)O)Cc1nc2ccccc2n1Cc1ccc(Cl)cc1`: 100% and 85%.
One may read the Ki as a measure of affinity in units of concentration, obtained from inhibition or displacement. For the molecule `CCC(CC)(CC(=O)O)Cc1nc2ccccc2n1Cc1ccc(Cl)cc1`, the results for the inhibition in assay [1] and in assay [2] were 97% and 35%, respectively. Also, the inhibition constant Ki at Thromboxane A2 receptor worked out at 160 nM.
`CC(Sc1nc2cc(F)ccc2n1Cc1ccc(Cl)cc1)C(=O)O` (stereo not given): the inhibition in assay [1] was determined as 83%; in assay [2] it was 9%.
The matching figures for `CC(C)(CC(=O)O)Cc1nc2cc(Cl)ccc2n1Cc1ccc(Br)cc1F`: 95% and 74%.
For `CC(C)(Sc1nc2cc(Cl)cnc2n1Cc1ccc(Cl)cc1)C(=O)O`, in that order: 100% and 30%.
With `O=C(O)[C@@H]1CC=CC[C@@H]1c1nc2cc(F)ccc2n1Cc1ccc(Cl)cc1`, the inhibition in assay [1] came to 96%; in assay [2] it was 15%. This molecule displayed an inhibition constant Ki at Thromboxane A2 receptor of 510 nM.
Turning to `CC(C)(CC(=O)O)Cc1nc2cc(Cl)c(Cl)cc2n1Cc1ccc(Cl)cc1`, the inhibition in assay [1] was found to be 100%; in assay [2], 14%.
The matching figures for `CC(C)(CC(N)=O)Cc1nc2ccccc2n1Cc1ccc(Cl)cc1`: 90% and 7%.
The matching figures for `CC(C)(CC#N)Cc1nc2ccccc2n1Cc1ccc(Cl)cc1`: 0% and 0%.
The matching figures for `CC(C)(CC(=O)O)Cc1nc2ccccc2n1Cc1ccccc1`: 95% and 13%.
Regarding `CC(C)(CC(=O)O)c1nc2ccccc2n1Cc1ccc(Cl)cc1`, the inhibition was 28% in assay [1] and 0% in assay [2].
The matching figures for `CC(C)(CC(=O)O)Cc1nc2cc(Cl)ccc2n1Cc1ccc(Cl)cc1F`: 87% and 77%.
For `CC(CC(=O)O)Cc1nc2ccccc2n1Cc1ccc(Cl)cc1` (stereo not given), in that order: 100% and 10%.
Regarding `O=C(O)[C@H]1CC[C@@H]1c1nc2cc(F)ccc2n1Cc1ccc(Cl)cc1`, the inhibition was 97% in assay [1] and 2% in assay [2]. Further, at Thromboxane A2 receptor, the Ki came to 810 nM.
With `CC(C)(CC(=O)O)Cc1nc2cc(F)ccc2n1Cc1ccc(Br)cc1F`, the inhibition is 100% in assay [1] and 98% in assay [2].
With `CC(C)(CC(=O)O)Cc1nc2cc(F)ccc2n1Cc1ccc(S(C)(=O)=O)cc1`, the inhibition in assay [1] and in assay [2] was 100% each time.
Take `Cc1ccc(Cn2c(CC(C)(C)CC(=O)O)nc3ccccc32)cc1`: the results for the inhibition in assay [1] and in assay [2] were 100% and 52%, respectively.
Take `CC(C)(CC(=O)O)Cc1nc2ccccc2n1Cc1ccc(Br)cc1`: the inhibition in assay [1] stood at 96%; in assay [2], 86%. Besides, the affinity at Thromboxane A2 receptor, expressed as Ki, was 16 nM.
Take `CC(C)(CC(=O)O)Cc1nc2cc(F)ccc2n1Cc1ccc(Cl)c(Cl)c1`: the inhibition in assay [1] stood at 92%; in assay [2] it was 89%.
On to `CC(C)(CC(=O)O)Cc1nc2ccccc2n1Cc1cccc(C(F)(F)F)c1`, for which the values for the inhibition in assay [1] and in assay [2] were 100% and 49%, respectively.
Turning to `CC(C)(CCC(=O)O)Cc1nc2cc(F)ccc2n1Cc1ccc(Cl)cc1`, the inhibition in assay [1] amounted to 87%; in assay [2], 56%. For the same molecule, affinity at Thromboxane A2 receptor was put at a Ki of 23 nM.
The matching figures for `CC(C)(CC(=O)O)Cc1nc2cccnc2n1Cc1ccc(Cl)cc1`: 62%, 41% and 39 nM.
The matching figures for `CC(C)(Sc1nc2cc(F)ccc2n1Cc1ccc(Cl)cc1)C(=O)O`: 83%, 3% and 670 nM.
For `O=C(O)CC1(Cc2nc3cc(F)ccc3n2Cc2ccc(Cl)cc2)CCCCC1`, in that order: 98%, 0% and 870 nM.
On to `O=C(O)CCCSc1nc2cc(Cl)cnc2n1Cc1ccc(Br)cc1F`, for which the results for the inhibition in assay [1] and in assay [2] were 60% and 24%, respectively.
For `O=C(O)CCCCSc1nc2cc(F)ccc2n1Cc1ccc(Cl)cc1`, in that order: 100% and 28%.
Take `O=C(O)COc1ccc(CCNS(=O)(=O)c2ccccc2)cc1`: the inhibition in assay [1] turned out to be 95%; in assay [2], 13%.
On to `O=C(O)[C@H]1CCC[C@@H]1c1nc2cc(F)ccc2n1Cc1ccc(Cl)cc1`, for which the figures for the inhibition in assay [1] and in assay [2] were 100% and 37%, respectively. In addition, the affinity at Thromboxane A2 receptor, expressed as Ki, was 140 nM.
As for `O=C(O)CC1(Cc2nc3cc(F)ccc3n2Cc2ccc(Cl)cc2)CCCC1`, the inhibition in assay [1] stood at 100%; in assay [2], 71%.
The matching figures for `CC(C)(CC(=O)O)Cc1nc2cc(Cl)ccc2n1Cc1ccc(Br)cc1`: 100% and 98%.
Regarding `COc1ccc(Cn2c(CC(C)(C)CC(=O)O)nc3cc(Cl)ccc32)cc1`, the inhibition is 100% in assay [1] and 95% in assay [2]. This molecule also came in with a Ki at Thromboxane A2 receptor of 20 nM.
Regarding `O=C(O)CCCSc1nc2cccnc2n1Cc1ccc(Cl)cc1`, the inhibition in assay [1] is 64%; in assay [2], 27%.
Consider `O=C(O)CC1(Cc2nc3cc(F)ccc3n2Cc2ccc(Cl)cc2)CC1`, for which the inhibition in assay [1] is 98%; in assay [2], 80%. The molecule also yielded a Ki on Thromboxane A2 receptor of 52 nM.
`CC(C)(CC(=O)O)Cc1nc2ccccc2n1Cc1ccc([N+](=O)[O-])cc1`: the results for the inhibition in assay [1] and in assay [2] were 100% and 83%, respectively.
The matching figures for `COc1ccc(Cn2c(CC(C)(C)CC(=O)O)nc3ccccc32)cc1`: 100% and 89%.
The matching figures for `CC(C)(CC(=O)O)Cc1nc2cc(Cl)ccc2n1Cc1ccc(Cl)cc1`: 99% and 74%.
For the molecule `O=C(O)CC1CCCc2c1n(Cc1ccc(Cl)cc1)c1ccc(F)cc21` (stereo not given), the inhibition in assay [1] and in assay [2] was 100% in each case. The same molecule showed a Ki at Thromboxane A2 receptor of 15.3 nM.
For the molecule `COc1ccc(Cn2c(CC(C)(C)CC(=O)O)nc3cc(F)ccc32)cc1`, the inhibition in assay [1] amounted to 100%; in assay [2], 79%. This molecule also had a Ki at Thromboxane A2 receptor of 4 nM.
On to `O=C(O)CCCSc1nc2cc(Cl)cnc2n1Cc1ccc(Cl)cc1`, for which the results for the inhibition in assay [1] and in assay [2] were 39% and 6%, respectively.
For `CC(C)(CC(=O)O)Cc1nc2cc(F)ccc2n1Cc1ccc(Cl)cc1F`, in that order: 77% and 58%.
Take `CC(C)(Cc1nc2cc(F)ccc2n1Cc1ccc(Cl)cc1)C(=O)O`: the inhibition in assay [1] was determined as 50%; in assay [2], 0%. At Thromboxane A2 receptor, the affinity corresponds to a Ki of 1700 nM.
As for `CSc1ccc(Cn2c(CC(C)(C)CC(=O)O)nc3cc(Cl)cnc32)cc1`, the inhibition in assay [1] was found to be 87%; in assay [2], 82%. The molecule further returned a Ki on Thromboxane A2 receptor of 7 nM.
For `CC(C)(CC(=O)O)Cc1nc2cc(F)ccc2n1Cc1ccc(Cl)cc1`, the inhibition is 100% in assay [1] and 94% in assay [2]. In addition, affinity at Thromboxane A2 receptor was put at a Ki of 7.8 nM.
For the molecule `CC(C)(CC(=O)O)Cc1nc2cc(Br)ccc2n1Cc1ccc(Cl)cc1`, the inhibition in assay [1] was 67%; in assay [2], 38%.
Turning to `O=C(O)CC(Cc1nc2ccccc2n1Cc1ccc(Cl)cc1)c1ccccc1` (stereo not given), the figures for the inhibition in assay [1] and in assay [2] were 17% and 0%, respectively.
As to `CSc1ccc(Cn2c(CC(C)(C)CC(=O)O)nc3cc(Cl)ccc32)cc1`, the values for the inhibition in assay [1] and in assay [2] were 89% and 87%, respectively. The affinity on Thromboxane A2 receptor, expressed as Ki, was 6 nM.
In the case of `O=C(O)CCc1nc2cc(F)ccc2n1Cc1ccc(Cl)cc1`, the inhibition in assay [1] was 64%; in assay [2] it was 0%. At Thromboxane A2 receptor, this molecule had a Ki of 5600 nM.
As to `CC(C)(CC(=O)O)Cc1nc2ccccc2n1Cc1ccc(F)cc1`, the values for the inhibition in assay [1] and in assay [2] were 100% and 66%, respectively.
For `CC(C)(CC(=O)O)Cc1nc2cc(Cl)ccc2n1Cc1ccc(S(C)(=O)=O)cc1`, in that order: 82% and 69%.
The matching figures for `CCC(C)(CC(=O)O)Cc1nc2ccccc2n1Cc1ccc(Cl)cc1` (stereo not given): 100% and 57%.
`O=C(O)CCCSc1nc2cc(F)ccc2n1Cc1ccc(Cl)cc1`: the inhibition worked out at 93% in assay [1] and 8% in assay [2].
On to `CC(C)(CC(=O)O)Cc1nc2ccccc2n1Cc1ccc(Br)cc1F`, for which the inhibition in assay [1] was determined as 99%; in assay [2] it was 88%. For the same molecule, at Thromboxane A2 receptor, the inhibition constant Ki stood at 11 nM.
For `CC(C)(CC(=O)O)Cc1nc2cc(Cl)ccc2n1Cc1ccc(Cl)c(Cl)c1`, in that order: 92%, 71% and 12 nM.
The matching figures for `CC(C)(CC(=O)O)Cc1nc2cc(F)ccc2n1Cc1ccc(Br)cc1`: 95%, 92% and 12 nM.
For the molecule `CSc1ccc(Cn2c(CC(C)(C)CC(=O)O)nc3cc(F)ccc32)cc1`, the inhibition in assay [1] and in assay [2] was 100% each time.
For `COc1ccc2c(c1)nc(CC(C)(C)CC(=O)O)n2Cc1ccc(Cl)cc1`, the inhibition worked out at 100% in assay [1] and 44% in assay [2].
